Screening results (PubChem BioAssay)
Cl transport mod: KCC2 cotransporter modulators, thallium flux, primary screen, cell-based, HEK293 KCC2, FluoZin-2 fluorescence, MLSMR; KCC2 cells, thallium flux FluoZin-2 fluorescence; B-score of Tl+ flux slope (higher = more flux/activation; lower = inhibition) at 10 µM; hit rate 2.2% among 190,000; AID 1456, 2008;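 active means thallium flux slope and its plate-corrected score both differing from the plate sample mean at a set confidence after two filtering rounds, in either direction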;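 further: slope of fluorescence scaled to starting intensity during 10 to 20 s after thallium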
Target sequence (Q9H2X9 whole entry, looked up): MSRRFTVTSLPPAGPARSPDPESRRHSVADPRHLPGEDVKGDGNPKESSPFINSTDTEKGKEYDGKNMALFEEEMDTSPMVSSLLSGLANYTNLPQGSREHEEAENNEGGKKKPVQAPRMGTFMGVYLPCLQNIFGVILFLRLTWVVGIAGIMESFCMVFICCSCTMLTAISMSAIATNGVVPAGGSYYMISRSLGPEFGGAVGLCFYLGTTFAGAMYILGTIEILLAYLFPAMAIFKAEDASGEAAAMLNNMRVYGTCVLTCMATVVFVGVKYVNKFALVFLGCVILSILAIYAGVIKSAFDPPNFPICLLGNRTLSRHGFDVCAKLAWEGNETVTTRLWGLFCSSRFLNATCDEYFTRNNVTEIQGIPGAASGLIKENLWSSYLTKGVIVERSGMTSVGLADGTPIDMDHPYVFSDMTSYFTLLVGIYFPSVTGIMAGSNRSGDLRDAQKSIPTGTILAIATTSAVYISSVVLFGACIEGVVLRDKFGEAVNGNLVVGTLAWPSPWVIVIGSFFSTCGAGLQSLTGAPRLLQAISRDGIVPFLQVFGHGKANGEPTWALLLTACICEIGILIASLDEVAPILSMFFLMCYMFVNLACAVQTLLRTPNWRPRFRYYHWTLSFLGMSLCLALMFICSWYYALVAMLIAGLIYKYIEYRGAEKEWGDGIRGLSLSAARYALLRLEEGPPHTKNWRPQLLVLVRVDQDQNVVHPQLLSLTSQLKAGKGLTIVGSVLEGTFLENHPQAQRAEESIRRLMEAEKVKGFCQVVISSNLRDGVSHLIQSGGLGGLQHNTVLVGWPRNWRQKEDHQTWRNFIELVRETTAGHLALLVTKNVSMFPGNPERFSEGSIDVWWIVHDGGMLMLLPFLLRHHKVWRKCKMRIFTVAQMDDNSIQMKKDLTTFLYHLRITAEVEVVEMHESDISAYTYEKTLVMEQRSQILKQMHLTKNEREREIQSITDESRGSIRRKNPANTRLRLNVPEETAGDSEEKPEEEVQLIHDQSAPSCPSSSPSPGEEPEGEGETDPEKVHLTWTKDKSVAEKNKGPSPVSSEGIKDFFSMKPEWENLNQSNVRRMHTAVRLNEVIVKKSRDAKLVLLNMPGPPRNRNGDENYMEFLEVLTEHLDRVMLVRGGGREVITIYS
ROMK mod: ROMK potassium channel modulators, primary screen, cell-based, thallium flux, MLSMR library | B-score at 10 µM | ATP-sensitive inward rectifier potassium channel 1 (Homo sapiens), P48048 | hit rate 2% among 130,000 | Tet-inducible ROMK, thallium flux fluorescence; actives lie on both sides;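 active means signal ratio slope over the read window, or its plate-corrected B-score, at least 3 SD from the plate mean, either direction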;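 further: B-score of the F/F0 ratio slope over 7 to 12 s after thallium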
b-catenin transl: modulators of beta-catenin nuclear translocation, primary screen, imaging, HeLa cells, immunofluorescence, high-content | nuclear translocation activity, % at 5 µM | hit rate 0.3% among 190,000 | AID 1665, 2009;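 active means nuclear translocation activity above 50% at 5 µM, with a well cell count of 50 or more; inconclusive means wells under 50 cells across six images, flagged as toxic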;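 further: per-cell ratio of nuclear to cytoplasmic median beta-catenin stain intensity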
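Test system: human HeLa cells, endogenous beta-catenin. Times: 24 h compound exposure, 37°C. Measured by: beta-catenin immunofluorescence imaging with DAPI.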
MT stabilize HCS: microtubule stabilizers in HeLa cells, primary screen, imaging, high-content imaging; HeLa tubulin immunostaining HCS, 24 h; share of cells brighter than vehicle mean+2SD; hit rate 0.83% among 200,000; AID 2205, 2009; % tubulin-high responders, % at 10 µM;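 active means plate Z-score above 3 for both tubulin-high and condensed-nucleus cell shares, with cell loss under 80%, at 10 µM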;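 further: anti alpha tubulin signal scored within the nucleus-defined area of each cell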
Redox H2O2 prof: compounds producing H2O2 with reducing agent – biochemical, NIH compound library profiling, artefact control for MLSCN library redox annotation, primary screen; DTT-dependent redox cycling H2O2, phenol red/HRP absorbance; 100% = 100 µM peroxide control, 0% = buffer; activation, % at 10 µM; hit rate 0.03% among 200,000; AID 878, 2007;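 active means activation of at least 50% relative to the plate's high and low controls in the primary single-dose screen; inactive means activation below 50%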;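 further: compound incubated with DTT at 0.8 mM final as the reducing agent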
KCC2 secondary: KCC2 modulators in sodium-free buffer, confirmation, cell-based, HEK293 KCC2, thallium flux, secondary assay; normalised thallium flux (F/F0 slope) at 10 µM; shares compounds with Cl transport mod; hit rate 15% among 3,700; FluoZin2 fluorescence; stronger effect = higher value;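 active means thallium flux slope above the same plate's solvent-only control mean plus 3 SD; inconclusive means the two replicate wells disagree; inactive means no significant difference from solvent-only control wells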
KCC2 bumet counter: thallium flux persisting under bumetanide in KCC2 cells, confirmation, counter-screen for KCC2 modulator project, cell-based, HEK293 KCC2, FluoZin2, secondary assay 3 | hit rate 49% among 3,700 | HEK293-KCC2 + bumetanide/ouabain; stronger effect = higher value | shares compounds with Cl transport mod | normalized thallium flux at 10 µM;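 active means thallium entry rate above the same plate's blocked-transporter control wells by more than 3 SD; inconclusive means the two repeat wells disagree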;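 further: raw slope of fluorescence over initial fluorescence between 10 and 20 s after thallium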
KCC2 secondary2: KCC2 modulators without ouabain present, confirmation, cell-based, HEK293 KCC2, thallium flux, FluoZin2, secondary assay 2 | shares compounds with Cl transport mod | thallium flux FluoZin2 fluorescence; actives lie on both sides; F/F0 rise rate, 10–20 s post-thallium | normalized thallium flux at 10 µM | hit rate 23% among 3,700 | AID 1715, 2009;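 active means thallium flux slope more than 3 SD above or below the plate's solvent-only control mean, mostly below; inconclusive means the two repeat wells disagreed; inactive means no significant shift from solvent-only controls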
HEK293 Tl flux: thallium flux modulation in parental HEK cells, confirmation, counter-screen for KCC2 modulator project, cell-based, counterscreen 1; shares compounds with Cl transport mod; HEK293 parental cells, thallium flux FluoZin2, ouabain; baseline-ratio fluorescence slope, 10–20 s after thallium; thallium flux rate (normalised fluorescence) at 10 µM; hit rate 46% among 3,700;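 active means thallium flux rate significantly above the same plate's solvent-only control wells, beyond their mean plus 3 SD; inconclusive means the two replicate wells gave conflicting results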
KCC2 retest ouab: KCC2 inhibitors and activators, ouabain retest, confirmation, HEK-KCC2 cells | HEK293-KCC2, thallium flux FluoZin2 fluorescence; bidirectional: low = inhibitor, high = activator | hit rate 48% among 3,700 | shares compounds with Cl transport mod | raw Tl+ flux slope (below DMSO = inhibition, above = activation) at 10 µM | AID 1717, 2009;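 active means thallium flux slope beyond 3 SD from same-plate DMSO control mean in most replicates, usually higher, sometimes lower; inconclusive means repeat tests gave conflicting results; inactive means no significant difference from controls in most replicates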;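 further: slope of initial-normalized fluorescence between seconds 10 and 20 after thallium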
HEK counter2: native HEK Tl+ uptake effects, second counter-screen – HEK cells, counterscreen 2, counter-screen for KCC2 modulator project, confirmation | shares compounds with Cl transport mod | HEK293 parental, thallium flux FluoZin-2 fluorescence slope | thallium flux slope at 10 µM | hit rate 33% among 3,700 | AID 1718, 2009;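 active means thallium flux slope above the same plate's solvent-control mean plus 3 SD in both duplicate wells; inconclusive means duplicate wells that disagreed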;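 further: run without ouabain in cells lacking the KCC2 cotransporter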
A number is an active result; 0 = inactive; ? = inconclusive; - = no result given. Only some compounds are listed: those with a hit (about 3.7% of all), similar ones and a draw of the others.

SMILES	Cl transport mod	ROMK mod	b-catenin transl	MT stabilize HCS	Redox H2O2 prof	KCC2 secondary	KCC2 bumet counter	KCC2 secondary2	HEK293 Tl flux	KCC2 retest ouab	HEK counter2
Fc1ccccc1CSc1nncn1NC/C=C/c1ccccc1	-4.8	-	-	0	0	0	0.0086	?	0	0	0
O=C(c1ccc(F)cc1)N1CCN(c2ccc([N+](=O)[O-])cc2-n2cccc2)CC1	-3.72	0	0	-	-	0	0	0	0	0	0
CCC1CCCCN1C(=O)CSc1nnc(CNC(=O)c2cc(OC)c(OC)c(OC)c2)o1 (configuration not stated)	6.7	0	0	0	0	0	0	0	0	0	0
COc1ccc(CC(=O)NNc2ncnc3c2cnn3-c2ccc(C)cc2)cc1OC	0	0	0	0	0	-	-	-	-	-	-
COc1cc(CC(=O)N(c2ccccc2)c2nc(C)cs2)cc(OC)c1OC	0	0	0	0	0	-	-	-	-	-	-
O=C(Nc1cc(S(=O)(=O)N2CCCCC2)ccc1Cl)c1ccccc1NS(=O)(=O)c1ccc(F)cc1	-4.8	0	0	0	0	0	0	?	0	?	0
Cc1cc(C)nc(SCC(N)=O)n1	0	-	0	-	-	-	-	-	-	-	-
O=C(CN1C(=O)NC2(CCCC2)C1=O)Nc1nc(-c2ccc(F)cc2)cs1	-6.59	-	0	0	0	0	0	0.0273	0	0.0136	0
Cc1ccc(S(=O)(=O)NC(=O)Nc2cc(C(C)(C)C)on2)cc1	0	-	0	-	-	-	-	-	-	-	-
COC(=O)c1ccc(CSc2nc3ccccc3c(=O)n2CC(C)C)o1	7.6	-	0	0	0	0	0.018	0	0.017	?	0.017
Cc1cccc(-c2nnc(NC(=O)c3ccc(Cl)cc3)o2)c1	91.4	-	-	0	0	0.0704	0.162	0.0775	?	0.121	0.0716
O=[N+]([O-])c1ccc(/C=N/NC(=S)Nc2ccccc2C(F)(F)F)o1	21	0	0	0	0	0	0.046	0.051	0.027	0.054	0.021
COc1ccc(C2OC(=O)CC2C(=O)NCc2ccc(C)cc2)cc1OC (configuration not stated)	0	-	0	0	0	-	-	-	-	-	-
Cc1ccc(N(C(=O)c2csnn2)C(C(=O)NC(C)(C)C)c2cccnc2)cc1 (configuration not stated)	0	0	0	0	0	-	-	-	-	-	-
CCC(C)N(C(=O)CSc1ccc(NC(C)=O)cc1)C1CCS(=O)(=O)C1 (configuration not stated)	0	0	0	0	0	-	-	-	-	-	-
Cc1ccc(C2N(c3ccccc3)C(=S)N3CCCN23)cc1 (configuration not stated)	-	0	0	0	0	0	0	0	0	0	0
CC(C)Cn1c(N)c(C(=O)COC(=O)c2cccnc2Cl)c(=O)n(C)c1=O	0	0	0	0	0	-	-	-	-	-	-
